# Cav3 T inh = inhibitors of human Cav3.2 T-type calcium channel | O95180 | Cav3.2-expressing cells, Fluo-4 calcium fluorescence FDSS; stronger effect = lower value | B-score at 10 µM | 4% of 100,000 active | AID 449739;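 active = single-dose well whose peak fluorescence ratio is a statistical outlier from its plate by either plate-standardised score or position-corrected B-score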
# CYP2C19 inh = inhibitors of human CYP2C19. inhibition, % at 5 µM. CYP2C19 Supersomes, luciferin-H EGE luminescence, 30 min. 21% of 96,000 active;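 active = CYP2C19 inhibition above a set limit at 5 µM in the primary screen, cut at about 50% in these data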;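 also: plate controls were negative control wells for no effect and 2.5 mM tranylcypromine positive control for full effect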
# CYP2C19 activ = cytochrome P450 2C19 (human) activation; P33261; recombinant CYP2C19, luciferin-H EGE luminescence; stronger effect = higher value; 0 = fully inhibited enzyme, 1 = untreated enzyme; activation factor at 5 µM; 96,000 tested, under 10 active;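 active = activation factor of at least 2 at 5 µM in the primary screen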;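 also: 0 = wells with 2.5 mM tranylcypromine and 1 = vehicle-only wells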
# Rev-RRE block = HIV Rev-RRE protein-RNA interaction inhibition. P05866. Rev peptide-RRE RNA binding, FRET. inhibition, % at 8 µM. 0.79% of 97,000 active. AID 704;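 active = inhibition above the screen-wide mean plus 3 SD, cut at about 35% in these data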;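 also: 0% = median DMSO wells and 100% = median Neomycin B control wells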
#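 Assay system: labelled RRE RNA duplex and labelled Rev peptide / Medium: HEPES pH 7.5 salt buffer with EDTA / Reagent: labelled Rev peptide / Schedule: 5 + 15 min at 25 °C / Signal: FRET, excitation 480 nm, emission 540 nm donor and 671 nm acceptor / Benchmarks: DMSO and neomycin B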
# CYP2C9 activ = increases human cytochrome P450 2C9 activity | 1.4% of 96,000 active | AID 1024 | P11712 | recombinant CYP2C9, luciferin-H conversion, luminescence; stronger effect = higher value; factor 1 = untreated enzyme, 0 = blocked | activation factor at 5 µM;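 active = activation factor of 2 or more for CYP2C9 at a 5 µM dose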;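 also: 0 = sulfaphenazole-blocked wells and 1 = vehicle-only wells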
# Target sequence (P11712 whole entry, looked up): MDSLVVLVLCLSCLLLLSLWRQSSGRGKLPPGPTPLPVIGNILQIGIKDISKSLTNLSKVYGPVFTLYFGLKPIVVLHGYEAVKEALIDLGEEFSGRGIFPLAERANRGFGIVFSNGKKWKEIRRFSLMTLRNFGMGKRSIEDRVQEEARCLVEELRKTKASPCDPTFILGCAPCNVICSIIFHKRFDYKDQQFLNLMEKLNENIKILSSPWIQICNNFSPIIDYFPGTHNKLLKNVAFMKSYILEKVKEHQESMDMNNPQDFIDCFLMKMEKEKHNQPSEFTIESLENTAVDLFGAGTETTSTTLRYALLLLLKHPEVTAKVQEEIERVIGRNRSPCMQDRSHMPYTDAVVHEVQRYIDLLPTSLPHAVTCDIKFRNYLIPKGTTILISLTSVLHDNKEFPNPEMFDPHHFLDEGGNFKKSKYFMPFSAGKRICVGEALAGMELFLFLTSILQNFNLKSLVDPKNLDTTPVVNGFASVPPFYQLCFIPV
# CYP2C9 inh = blocks human cytochrome P450 2C9. CYP2C9 Supersomes, luciferin-H conversion, luminescence. 20% of 96,000 active. AID 777. P11712. inhibition, % at 5 µM;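 active = blocking of liver enzyme CYP2C9 beyond about 50% at 5 µM, limit read from the data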
# An asterisk follows results filed as active; x = not tested or not shown. Shown are actives, neighbours in structure and some others; about 27% of the full set was active somewhere.
SMILES,Cav3 T inh,CYP2C19 inh,CYP2C19 activ,Rev-RRE block,CYP2C9 activ,CYP2C9 inh
CCN(CC)S(=O)(=O)c1cc(C(=O)Nc2nncs2)c(Cl)cc1Cl,0.571,-0.2,1,3.1,0.8,16.7
O=C1NCC(O)=C1C=NC12CC3CC(CC(C3)C1)C2,0.134,-2.7,1,2.8,1.1,-9.0
Cc1cc(C)c(N=C2CCCN2Cc2ccccc2)c(C#N)c1,-4.75*,x,x,11.3,x,x
COC(=O)c1ccc(C)c(NC(=O)Cc2coc3cc(OC)ccc23)c1,-0.0774,95.1*,0,0.9,0,97.9*
COc1cccc(-c2ccc(=O)n(CC(=O)Nc3cc4c(cc3NC(C)=O)OCCO4)n2)c1,0.795,68.8*,0.3,9.2,0.6,38.5
CC(=O)NCCn1c(SCC(=O)OCc2ccccc2)nc2ccccc2c1=O,0.785,85.5*,0.1,0.6,0.5,51.9*
O=C1C2ON(c3ccccc3)C(c3ccccc3F)C2C(=O)N1c1ccccc1 (stereo unspecified),0.35,-6.6,1.1,9.0,0.9,9.5
O=C(CSCc1c(Cl)cccc1Cl)Nc1ccc2c(c1)OCO2,-1.89,12.3,0.9,-2.0,0.3,75.0*
Cc1ccc2nc(NCCCO)[nH]c2c1,0.421,x,x,4.3,x,x
O=C(CS(=O)c1ccc(C(F)(F)F)cc1[N+](=O)[O-])Oc1ccc(Cl)cc1 (stereo unspecified),1.6,1.7,1,13.8,0.7,31.4
COC(=O)CNC(=O)c1nn(-c2cccc(OC)c2)c(=O)c2ccccc12,x,2.6,1,x,0.8,16.1
COc1ccc(C)cc1S(=O)(=O)N(CC(=O)O)c1ccccc1,-0.0603,-3.9,1,4.3,0.5,49.5
COc1ccc(Cl)cc1NC(=O)CN(C)C(C)C(=O)NCC1CCCCC1 (stereo unspecified),-1.01,99.3*,0,8.1,2.6*,-160.1
O=C(CSc1nnnn1-c1ccccc1Cl)Nc1ccc2c(c1)OCCO2,0.479,-2.6,1,9.9,1.1,-12.7
COC(=O)c1ccc(N2CCN(S(=O)(=O)c3ccccc3)CC2)c([N+](=O)[O-])c1,-1.11,13.4,0.9,6.7,0.7,30.6
CCOc1ccc2nc(N/C(N)=N/C(=S)Nc3cccc(C)c3)nc(C)c2c1,-5.5*,5.9,0.9,1.2,1,0.5
COC(=O)c1ccc(-c2sc3nc(N4CCOCC4)c4c(c3c2N)CCCC4)o1,-3.01,57.2*,0.4,84.6*,0.4,55.3*
O=C1N/C(=N\N=C\c2cccnc2)SC1Cc1ccc(SC(F)F)cc1 (stereo unspecified),-0.519,2.3,1,6.3,0.5,52.8*
COc1ccc(-c2cc3ccccc3s2)cc1[C@H]1[C@H]2C=CC[C@@H](C)[C@@H]2C(=O)N1Cc1ccccc1,0.357,x,x,x,x,x
COc1cc(OC)c(S(=O)(=O)NCc2ccco2)cc1S(=O)(=O)NCc1ccco1,0.0109,-8.7,1.1,0.7,1.1,-6.8
O=C(c1ccc(COc2ccccc2Cl)o1)N1CCN(Cc2ccc3c(c2)OCO3)CC1,-4.95*,71.8*,0.3,7.2,0.1,86.7*
COC(=O)c1onc(-c2ccccc2)c1C(=O)OC,0.67,71.9*,0.3,2.4,0.8,18.0
O=C(CN1CCOCC1)Nc1cccc(Cl)c1Cl,0.148,78.0*,0.2,4.0,1.3,-30.0
COC(=O)c1cc(CC(=O)c2ccc(O)cc2O)c(C)o1,0.72,93.6*,0.1,1.6,0.5,53.6*
CC(Oc1ccccc1)C(=O)N1CCC2(CC1)Oc1ccc(F)cc1C(=O)C21CC(c2cccnc2)=NO1 (stereo unspecified),-0.00734,x,x,x,x,x
SMILES,Cav3 T inh,CYP2C19 inh,CYP2C19 activ,Rev-RRE block,CYP2C9 activ,CYP2C9 inh
CC1Cc2nc(SCC(=O)Nc3ccc(F)cc3F)n(C)c(=O)c2S1 (stereo unspecified),0.145,27.0,0.7,2.8,0.5,52.7*
COc1cc(/C=C(/C#N)c2nc3ccccc3[nH]2)ccc1OCC(=O)Nc1ccccc1C(C)C,-1.2,38.2,0.6,-5.1,0.4,59.5*
CC(=O)c1ccc(NC(=O)c2cnn3c(C(F)F)cc(C4CC4)nc23)cc1,-0.109,x,x,9.2,x,x
Cc1cccc(-n2nc3c(c2NC(=O)c2ccc(S(=O)(=O)N4CCOCC4)cc2)CSC3)c1C,x,6.9,0.9,-3.4,0.8,17.0
CC1CC1C(=O)OCC(=O)NCc1ccc(Cl)cc1 (stereo unspecified),-0.666,97.1*,0,-0.2,0.5,53.0*
Cc1ccc(N2C(=O)CC2(C#N)c2ccc(OCc3ccccc3)cc2)cc1 (stereo unspecified),-0.0255,18.1,0.8,10.8,0.4,61.7*
CCOC(=O)N1CCN(C(=O)c2oc3ccc(S(=O)(=O)N4CCOCC4)cc3c2C)CC1,0.855,55.0*,0.4,x,0.2,75.1*

# Screening data: PubChem, several laboratories
